PDI inh: inhibitors of human PDI, primary screen, biochemical, turbidity, single point, plate reader; AID 588391, 2011; Protein disulfide-isomerase (Homo sapiens), P07237; inhibition, % at 10 µM; PDI insulin aggregation turbidity, A650, 90 min; actives 0.052% (n = 350,000);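 active means mean inhibition across replicates of 30% or more, whatever share of single replicates reach that level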
ERp5 block: inhibitors of ERp5-driven insulin aggregation, primary screen, biochemical, turbidity, absorbance 650 nm, single point; 90 min; inhibition, % at 9.99 µM; actives 0.05% (n = 350,000);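 active means mean replicate inhibition above about 25%, with every replicate also reaching it, limit read from the data, passing the limit was not always enough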
Target sequence (Q15084 whole entry, looked up): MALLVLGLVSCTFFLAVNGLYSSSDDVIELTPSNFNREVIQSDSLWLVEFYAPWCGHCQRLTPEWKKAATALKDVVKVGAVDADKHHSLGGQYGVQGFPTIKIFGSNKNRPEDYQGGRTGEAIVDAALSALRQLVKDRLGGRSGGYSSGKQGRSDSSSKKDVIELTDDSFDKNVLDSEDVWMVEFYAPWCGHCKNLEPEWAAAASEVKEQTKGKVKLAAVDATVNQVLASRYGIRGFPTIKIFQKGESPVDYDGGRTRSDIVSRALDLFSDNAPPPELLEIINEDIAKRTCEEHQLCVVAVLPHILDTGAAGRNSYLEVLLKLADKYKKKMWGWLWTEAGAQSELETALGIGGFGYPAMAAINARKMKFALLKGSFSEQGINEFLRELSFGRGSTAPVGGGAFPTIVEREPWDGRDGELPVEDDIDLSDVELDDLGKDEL
RAD54 branch: inhibitors of human RAD54 branch migration, primary screen, biochemical, fluorescence, single point. RAD54 Holliday junction branch migration, FAM/BHQ fluorescence. inhibition, % at 10.4 µM. actives 0.14% (n = 360,000). AID 602329, 2012;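 active means mean normalized replicate activity at least 40 and at least half of replicates scoring 40 or more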;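 further: 0% = median of neutral control wells and 100% = median of positive control wells; inhibitors cause a drop in the FAM fluorescence signal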
S100A4 inh HTS: inhibitors of S100A4-myosin IIA peptide binding, primary screen, biochemical, fluorescence polarization, TAMRA-MyoIIA peptide; Protein S100-A4 (Homo sapiens), P26447; inhibition, % at 10.7 µM; actives 0.14% (n = 360,000); AID 652163, 2013;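 active means mean inhibition of at least 70% across replicates, with every replicate also reaching that level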
Target sequence (P26447 whole entry, looked up): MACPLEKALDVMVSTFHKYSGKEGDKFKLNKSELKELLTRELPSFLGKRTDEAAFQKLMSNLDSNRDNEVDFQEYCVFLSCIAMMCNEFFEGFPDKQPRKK
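Compound dosing: one dose per compound; test system: human S100A4 monomer with TAMRA-labelled myosin IIA peptide; probe or stimulus: TAMRA-labelled myosin IIA heavy-chain peptide probe, 5 nM; medium: HEPES buffer with Ca2+, pH 7.2; schedule: 5 min incubation before reading; benchmarks: neutral control DMSO, positive control TFP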
PglD inh: C. jejuni PglD acetyltransferase inhibitors, primary screen, biochemical, DTNB colorimetric, single point. purified PglD enzyme, DTNB colorimetric CoA detection. inhibition, % at 12.5 µM. actives 0.098% (n = 360,000). AID 602405, 2012; in the data active means inhibition above about 16%, passing the limit was not always enough
FN deposition inh: inhibitors of fibronectin matrix deposition, primary screen, AH1F cells, Alexa488-fibronectin fluorescence, plate reader; actives 0.086% (n = 350,000); AH1F fibroblasts, overnight; inhibition, % at 12.6 µM;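 active means mean inhibition across replicates of 30% or more, regardless of how many single replicates reach that level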;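 further: positive control wells lacked labelled fibronectin entirely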
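Material – AH1F fibroblast monolayer, labelled fibronectin deposition · Reagent – labelled fibronectin 24 nM · Timing – 1 h adhesion, overnight exposure · Measured by – fluorescence at 485 nm excitation, 525 nm emission · Read-out – inhibition of fibronectin deposition signal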
PglD confirm: PglD acetyltransferase inhibitors, confirmation, biochemical, DTNB absorbance, single point, cherry-picked samples; shares compounds with PglD inh; inhibition, % at 20 µM; Purified C. jejuni PglD, DTNB absorbance 412 nm; 320 tested, under 10 active;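 active means mean inhibition across replicates of at least 20% with every single replicate also at 20% or more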;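 further: initial rate of CoA release by acetyl transfer from AcCoA to the UDP-4-amino sugar; 0% = median of neutral control wells and 100% = median of positive control wells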
* = called active by the depositor; u = inconclusive; x = no result shown. Rows were chosen to be rich in hits. Some 0.44% of all compounds tested hit in one or more screens of this group.

SMILES	PDI inh	ERp5 block	RAD54 branch	S100A4 inh HTS	PglD inh	FN deposition inh	PglD confirm
CN(c1ccccc1)S(=O)(=O)c1ccc2[nH]c(=O)oc2c1	9	0	1	-8	29*	9	3
O=C(O)CSc1cc(C(=O)c2ccccc2O)cn2c(=O)c3c4c(sc3nc12)CCCC4	22	8	-7	-7	22*	-14	1
CC(C)NC(=O)N[C@H]1CC[C@@H](CCNS(=O)(=O)Cc2ccccc2)O[C@@H]1CO	x	10	-6	-2	0	9	x
COc1cc(NCCCCC(C)N)c2nccc(C)c2c1 (stereo unspecified)	-1	1	10	30	-5	0	x
O=C(O)CC/C(=N\NC(=O)CNC(=O)/C=C/c1ccccc1)c1ccccc1	0	-1	-2	11	26*	15	2
CCCc1cn(CC[C@H]2CC[C@@H](NC(=O)CCN3CCCCC3)[C@@H](CO)O2)nn1	x	1	8	4	1	4	x
C=CCc1c(OC)ccc2c1c(S(=O)(=O)c1ccc(C)cc1)cn2COC	-1	7	6	2	22*	6	1
Cc1cccc(N(Cc2cc3ccccc3[nH]c2=O)C(=O)c2ccco2)c1C	4	x	7	x	32*	x	3
C[C@@H]1CN([C@H](C)CO)S(=O)(=O)c2ccc(C#Cc3ccncc3)cc2O[C@@H]1CN(C)C(=O)C1CCOCC1	x	15	-4	6	-1	x	x
C[C@H](NC(=O)C[C@H]1C=C[C@@H](NC(=O)Cc2ccccn2)[C@@H](CO)O1)c1ccccc1	x	-1	-36	5	0	-23	x
O=C(Nc1ccc2cn[nH]c2c1)c1c(Cl)cccc1Cl	0	x	3	x	10	x	x
O=C(NNS(=O)(=O)c1ccc(Cl)cc1)c1sccc1-n1cccc1	-5	x	7	x	25*	-2	6
CCNC(=O)C1CC(=O)N(Cc2ccc3c(c2)OCO3)C(=Nc2ccc(OCC)cc2)S1 (stereo unspecified)	-3	x	5	x	24*	-3	-7
CN1/C(=C\C(=O)Nc2cccc(Cl)c2)C(C)(C)c2ccccc21	-20	2	-2	-26	20*	11	13
CC(=O)c1cccc(NC(=O)NCc2cccnc2)c1	11	-2	-5	-7	22*	x	2
CC(C)C(NC(=O)c1ccc(F)cc1)C(=O)N1CCC1 (stereo unspecified)	2	2	6	-3	-3	4	x
Cc1cc(=O)[nH]c(SCC(=O)Nc2ccc(F)cc2)c1C#N	0	10	1	-7	0	-2	x
COc1ccc2c(c1)C(=O)c1ccccc1CO2	10	x	0	x	40*	x	2
C[C@@H]1CCCCO[C@H](CN(C)Cc2ccc(Cl)c(Cl)c2)[C@H](C)CN([C@@H](C)CO)C(=O)c2cc(NS(C)(=O)=O)ccc2O1	x	0	3	22	0	x	x
CS(=O)(=O)Nc1ccc2c(c1)[C@H]1C[C@@H](CC(=O)O)O[C@@H](CO)[C@H]1O2	x	-3	x	1	x	-13	x
O=C(NCC1CCCO1)[C@@H]1CSC2c3ccccc3C(=O)N21 (stereo partly specified)	-3	x	3	x	22*	x	-6
O=C(NCCN1CCCCC1)Nc1ccc(F)cc1F	0	1	-5	-37	24*	5	7
COc1ccc(C(C)(C)C)cc1S(=O)(=O)N1CCC(C(N)=O)CC1	-5	x	x	x	x	3	x
O=C1C2C3c4ccccc4C(c4ccccc43)C2C(=O)N1Cc1ccco1 (stereo unspecified)	11	x	3	x	24*	x	-5
CSc1ccccc1OCc1cc(C(=O)NCCn2nc(C)cc2C)no1	-4	3	-15	0	2	8	x
SMILES	PDI inh	ERp5 block	RAD54 branch	S100A4 inh HTS	PglD inh	FN deposition inh	PglD confirm
CO[C@@H]1CN(C)C(=O)c2cc(NC(=O)c3cccc(F)c3)ccc2OC[C@@H](C)N(C(C)=O)C[C@H]1C	x	x	x	x	x	13	x
O=C(/C=C/c1ccccc1Cl)c1ccc(O)cc1	u	-1	-19	-13	-1	13	x
CN(C(=O)c1ccc(NC(=O)Cc2cccc(NC(=O)C3CCN(C(=O)C4CC4)CC3)c2)cc1)C1CC1	5	2	6	-3	25*	-3	-1
CCN1C(=O)CC(N2CCN(c3ccc(Cl)cc3)CC2)C1=O (stereo unspecified)	10	x	-4	x	35*	x	2
CCS(=O)(=O)N[C@H]1C=C[C@@H](CC(=O)NCc2ccc(Cl)cc2)O[C@H]1CO	x	8	5	3	-1	12	x
O=C1C(Cl)=C(N2CCC(C(=O)O)CC2)C(=O)c2ccccc21	4	x	x	x	x	x	x
Cn1cnnc1SCC(C)(C)NS(=O)(=O)c1ccc(Cl)cc1	0	-4	-9	8	29*	-4	u
CC(C)OCCCn1c(=NC(=O)c2ccncc2)c(C#N)cc2c(=O)n3ccccc3nc21	1	x	4	x	4	x	x
COc1cccc2cc(-c3nnc(-c4ccccc4)o3)c(=O)oc12	10	-1	1	3	21*	-3	4
COc1ccccc1-c1nnc(SCc2ccccn2)n1C	11	x	-6	x	62*	-5	-3
O=C1CSCN1c1ccc(Cl)cc1	-3	1	4	6	83*	-4	9
C[C@H]1CN([C@@H](C)CO)C(=O)c2cc(C#CCN(C)C)cnc2O[C@H]1CN(C)S(=O)(=O)c1ccccc1	x	5	15	-21	-2	0	x
c1cncc(CNc2nc(-c3cccnc3)nc3ccccc23)c1	1	-3	15	-9	24*	14	3
COC(=O)NCc1cccc(CNC(=O)OC)c1	7	x	-7	x	30*	x	2
CC(C)Nc1ncnc2c1cnn2-c1ccccc1	9	-2	-11	-3	-4	-12	x
CCN(CC)CC(=O)Nc1sc(C)cc1C(=O)c1ccc(C)cc1	6	0	-5	0	22*	-1	11
COc1ccc(C2CC(c3ccccc3)=NN2C(=O)COC(=O)/C=C/c2ccc(O)c(OC)c2)cc1 (stereo unspecified)	0	2	0	2	34*	-9	7
O=C1CCc2cc(S(=O)(=O)NCc3ccc(Cl)cc3)cc3c2N1CC3	-5	2	4	1	-2	-9	x
